One molecule from ChEMBL document CHEMBL4359878, “Discovery of 4-piperazinyl-2-aminopyrimidine derivatives as dual inhibitors of JAK2 and FLT3” (Eur J Med Chem, 2019) can be followed below.

Structures are written as SMILES.

In assay [1] the test system is HEL. The assay is described as follows: Induction of cell cycle arrest in human HEL cells assessed as accumulation at S phase at 1 uM after 72 hrs by propidium iodide-staining based flow cytometry (reference value: 41.47%). The format is functional. A digest of the protocol:
(§1)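 Subconfluent HEL cells were treated for 72 h at 0.33, 1.0, 3.0 or 9.0 μM, with untreated cells as control. Cultures were pulsed with 10 μM BrdU for 30 min at 37 °C before harvest, then PBS-washed, fixed in 70% ethanol and denatured in 2 M HCl. After neutralization, cells were stained with fluorescein anti-BrdU antibody and propidium iodide. DNA content was measured by flow cytometry with 488 nm excitation.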
For orientation: A flow cytometer gives signals particle by particle.

The subject of assay [2] is MV4-11. Put plainly: Antiproliferative activity against human MV4-11 cells assessed as growth inhibition after 72 hrs by CCK-8 assay. The assay is classed as functional. The settings on record: MV4-11, 72 h. A digest of the protocol: (§2)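 CCK-8 viability readout. Cells were cultured in RPMI 1640 with 10% FBS and 1% penicillin/streptomycin and seeded at 3000 (HEL), 5000 (MV4-11) or 3000 (HL60) cells/well. Increasing compound concentrations were applied for 72 h, then CCK-8 was added for a further 3 h and absorbance read at 450 nm. Inhibition = (1−A_sample/A_control)×100, normalized to DMSO controls. Value is the mean of three independent measurements, obtained by curve fitting.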
Background: Formazan colour is commonly taken as a measure of viable cells.

For assay [3], the system named is HEL. Put plainly: Induction of cell cycle arrest in human HEL cells assessed as accumulation at G2 phase at 1 uM after 72 hrs by propidium iodide-staining based flow cytometry (reference value: 15.10%). The format is functional. In a few lines:
as §1

The test system of assay [4] is HEL. Put plainly: Induction of apoptosis in human HEL cells assessed as late apoptotic cells at 1 uM after 72 hrs by FITC-annexin V/propidium iodide-double staining based flow cytometry (reference value: 1.63%). The format is functional.
Assay [5] relates to HEL. Put plainly: Induction of apoptosis in human HEL cells assessed as necrotic cells at 1 uM after 72 hrs by FITC-annexin V/propidium iodide-double staining based flow cytometry (reference value: 2.40%). The format is functional.
Assay [6] concerns HEL. Put plainly: Antiproliferative activity against human HEL cells assessed as growth inhibition after 72 hrs by CCK-8 assay. The format is functional. A digest of the protocol:
as §2

The test system of assay [7] is HEL. The assay is described as follows: Induction of apoptosis in human HEL cells assessed as viable cells at 0.33 uM after 72 hrs by FITC-annexin V/propidium iodide-double staining based flow cytometry (reference value: 93.77%). The format is functional. The settings on record: read-out: Activity.
Assay [8] deals with HEL. The assay is described as follows: Induction of apoptosis in human HEL cells assessed as late apoptotic cells at 3 uM after 72 hrs by FITC-annexin V/propidium iodide-double staining based flow cytometry (reference value: 1.63%). The assay is classed as functional.
Assay [9] addresses T1, Receptor-type tyrosine-protein kinase FLT3 (Homo sapiens, UniProt P36888).
T1 sequence (P36888 whole entry): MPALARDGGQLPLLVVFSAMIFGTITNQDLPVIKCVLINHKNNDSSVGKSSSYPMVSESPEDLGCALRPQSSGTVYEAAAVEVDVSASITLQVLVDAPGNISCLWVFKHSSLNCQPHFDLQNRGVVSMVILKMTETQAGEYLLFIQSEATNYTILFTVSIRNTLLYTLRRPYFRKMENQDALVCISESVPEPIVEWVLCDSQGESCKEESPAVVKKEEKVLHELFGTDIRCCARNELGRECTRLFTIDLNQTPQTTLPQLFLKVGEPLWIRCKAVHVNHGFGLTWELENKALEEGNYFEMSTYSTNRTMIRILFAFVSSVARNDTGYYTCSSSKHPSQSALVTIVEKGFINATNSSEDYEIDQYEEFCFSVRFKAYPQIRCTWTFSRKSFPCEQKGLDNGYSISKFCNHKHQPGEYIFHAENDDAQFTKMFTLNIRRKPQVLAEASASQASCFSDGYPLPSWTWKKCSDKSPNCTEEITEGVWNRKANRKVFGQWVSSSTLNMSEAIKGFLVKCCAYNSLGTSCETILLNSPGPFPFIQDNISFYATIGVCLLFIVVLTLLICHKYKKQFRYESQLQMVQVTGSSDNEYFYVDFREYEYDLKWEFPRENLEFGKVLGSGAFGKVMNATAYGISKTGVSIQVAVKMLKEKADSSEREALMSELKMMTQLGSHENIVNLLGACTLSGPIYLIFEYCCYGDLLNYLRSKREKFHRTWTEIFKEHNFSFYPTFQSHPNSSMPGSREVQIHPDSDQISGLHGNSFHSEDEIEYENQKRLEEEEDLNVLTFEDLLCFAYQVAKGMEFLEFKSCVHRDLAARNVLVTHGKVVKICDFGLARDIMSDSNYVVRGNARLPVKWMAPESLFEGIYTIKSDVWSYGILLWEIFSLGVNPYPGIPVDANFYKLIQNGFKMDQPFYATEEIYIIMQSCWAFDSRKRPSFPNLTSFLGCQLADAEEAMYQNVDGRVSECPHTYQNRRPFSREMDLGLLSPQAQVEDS
Put plainly: Inhibition of N-terminal GST-tagged human FLT3 cytoplasmic domain (564 to 993 residues) expressed in baculovirus expression system musing FAM-labeled peptide as substrate preincubated for 10 mins followed by substrate addition measured after 1 hr in presence of ATP by mobility shift assay. In a few lines:
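Caliper mobility-shift assay with recombinant kinase in 50 mM HEPES pH 7.5, 0.0015% Brij-35. Compound was diluted from DMSO and preincubated with enzyme for 10 min at room temperature. FAM-labeled peptide plus ATP was then added and the reaction run for 1 h at 28 °C. It was stopped with an EDTA (50 mM) buffer. Conversion gave percent inhibition relative to max/min controls, and IC50 came from a four-parameter Hill fit. Duplicate wells were used.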

The subject of assay [10] is HEL. The assay is described as follows: Induction of cell cycle arrest in human HEL cells assessed as accumulation at G1 phase at 3 uM after 72 hrs by propidium iodide-staining based flow cytometry (reference value: 43.12%). The assay is classed as functional. A digest of the protocol: as §1
Assay [11] concerns HEL. The assay is described as follows: Induction of apoptosis in human HEL cells assessed as viable cells at 3 uM after 72 hrs by FITC-annexin V/propidium iodide-double staining based flow cytometry (reference value: 93.77%). The assay is classed as functional. The settings on record: read-out: Activity.

As a reminder, the GI50 is the concentration at which growth is held to half of that of the control. The term IC50 denotes the point on the concentration scale where inhibition reaches its midpoint. As for `CC(=O)c1ccc(NC(=O)N2CCN(c3ccnc(Nc4ccc(N5CCOCC5)cc4)n3)CC2)cc1`, the Activity is reported as 31.59% in assay [1]; 6.97% in assay [3]; 22.4% in [4]; 12.73% in [5]; 33.6% in [8]; 71.85% in assay [10]. The GI50 is 11 µM in assay [2] and 4.3 µM in assay [6]. The viability at 0.33 µM in assay [7] worked out at 88.3%. Moreover, the IC50 in assay [9] was determined as 0.03 µM. Also, the viability at 3 µM in assay [11] came to 22.6%.
